Experimental data gathered from unrelated publications.
Spike glycoprotein: Spike glycoprotein (Severe acute respiratory syndrome coronavirus 2, UniProt P0DTC2)

O=C1c2c(O)cccc2C([C@@H]2O[C@H](CO)[C@@H](O)[C@H](O)[C@H]2O)c2cc(CO)cc(O)c21 (stereo partly shown) — koff (Spike glycoprotein; binding; BLI): 0.0217 s⁻¹
CC[C@H](C)[C@@H]1NC(=O)[C@H](C)NC(=O)[C@H](CCCCN)NC(=O)[C@H](Cc2c[nH]c3ccccc23)NC(=O)[C@H](CC(C)C)NC(=O)[C@H](CC(C)C)NC(=O)[C@H](C(C)C)NC(=O)[C@H](CC(=O)O)NC(=O)[C@H](Cc2ccccc2)NC(=O)[C@H](Cc2ccc(O)cc2)NC(=O)[C@@H](Cc2ccc(O)cc2)NC(=O)CSC[C@@H](C(N)=O)NC(=O)[C@H](CO)NC1=O — koff (Spike glycoprotein; binding): 0.065 s⁻¹
Nc1ncc(-c2nc(N3CCOCC3)nc(N3CCOCC3)n2)c(C(F)F)n1 — remaining binding (Tyrosine-protein kinase ABL1, non-phosphorylated (ABL1, Homo sapiens, UniProt P00519); binding; competition with immobilised ligand; 10 µM): 70%
Cn1cc(-c2cccc(N3CCc4c(sc5c4CC(C)(C)C5)C3=O)c2CO)cc(Nc2ccncn2)c1=O — inhibition (Serine/threonine-protein kinase WNK2 (WNK2, Homo sapiens, UniProt Q9Y3S1); enzyme activity; inhibitor; 1 µM): 2%
C=C1C[C@@]23CC[C@H]4[C@@](C)(CCC[C@@]4(C)C(=O)O[C@@H]4O[C@H](CO)[C@@H](O)[C@H](O)[C@H]4O)[C@@H]2CC[C@]1(O[C@@H]1O[C@H](CO)[C@@H](O)[C@H](O)[C@H]1O)C3 — koff (Spike glycoprotein; binding; BLI): 0.122 s⁻¹
COc1ncccc1-c1cnn2ccc(N3CCN(C(=O)OC(C)C)CC3)nc12 — remaining binding (Serine/threonine-protein kinase RIO1 (RIOK1, Homo sapiens, UniProt Q9BRS2); binding; competition with immobilised ligand; 1 µM): 3.9%
O=c1cc(-c2ccccc2)oc2c(O)c(O)ccc12 — koff (Spike glycoprotein; binding; BLI): 0.0482 s⁻¹
C#Cc1n[nH]c2c(-c3cn(C(C)c4ccccn4)c(=O)[nH]c3=O)cc(F)cc12 (stereo not shown) — inhibition (Receptor tyrosine-protein kinase erbB-2 (ERBB2, Homo sapiens, UniProt P04626); enzyme activity; inhibitor; 1 µM): -4.5%
CCCCCCCCCCCCCCCCCCCCCCCCCC(=O)N[C@@H](CO[C@H]1O[C@H](CO)[C@H](O)[C@H](O)[C@H]1O)[C@H](O)[C@H](O)CCCCCCCCCCCCCC — kon (Cd1d1 (Mus musculus, UniProt P11609); binding; SPR): 63000 M⁻¹ s⁻¹
Cn1cc(-c2cc(F)cc(N3CCn4c(cc5c4CCCC5)C3=O)c2CO)cc(Nc2ccc(N3CCN(C4COC4)CC3)cn2)c1=O — inhibition (Tyrosine-protein kinase ABL1 (ABL1, Homo sapiens, UniProt P00519, E255K); enzyme activity; inhibitor; 0.1 µM): 1%
O=c1c(O)c(-c2ccc(O)cc2)oc2cc(O)cc(O)c12 — koff (Spike glycoprotein; binding; BLI): 0.053 s⁻¹
CC[C@H](C)[C@@H]1NC(=O)[C@H](Cc2ccc(O)cc2)NC(=O)[C@H](C(C)C)NC(=O)[C@H]([C@@H](C)CC)NC(=O)[C@H](CO)NC(=O)[C@H](Cc2ccc(O)cc2)NC(=O)CSC[C@@H](C(N)=O)NC(=O)CNC(=O)[C@H](CCCNC(=N)N)NC(=O)CNC(=O)[C@H](C(C)C)NC(=O)[C@H](Cc2ccccc2)NC(=O)[C@H](CCCNC(=N)N)NC(=O)[C@H](C(C)C)NC(=O)[C@H](CCC(=O)O)NC(=O)CNC(=O)[C@H](CCCCN)NC1=O — koff (Spike glycoprotein; binding): 0.0058 s⁻¹
Cc1nn(C)cc1-c1nc2c(N3CCN(Cc4ccc(Cl)cc4)CC3)c(Cl)cnc2[nH]1 — remaining binding (Tyrosine-protein kinase ABL1, non-phosphorylated (ABL1, Homo sapiens, UniProt P00519, H396P); binding; competition with immobilised ligand; 1 µM): 100%
